We go through one compound from ChEMBL document CHEMBL4609986 (Bioorg Med Chem, 2020).

Data set [1] in a line: Apparent permeability in human Caco2 cells measured after 2 hrs by LC-MS/MS analysis. Type of data set: ADME, cell-based, Caco-2. Conditions: Caco-2. An outline of the steps: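 Caco-2 monolayers grown on polycarbonate filter inserts (5 × 10⁵ cells/well seeded) and differentiated 21 ± 4 days. Transport run in HBSS with 25 mM HEPES, pH 7.4, 37 °C; compound added donor side. Receiver sampled over 2 h, donor at 0 and 2 h; LC-MS/MS with internal standard. Papp = (dC_rec/dt)/(A × C0,donor) × 10^6.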
In general terms: Caco-2 monolayers are a common model of the intestinal barrier.

Data set [2] deals with T1, Dual specificity tyrosine-phosphorylation-regulated kinase 1A (Homo sapiens, UniProt Q13627). Briefly: Inhibition of wild-type human partial length DYRK1A (H129 to S509 residues) expressed in mammalian expression system assessed as residual activity at 500 nM by Kinomescan method relative to control. The procedure, abridged: (§1)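 Kinase panel of 468 kinases, scored as residual activity at 100 nM or 500 nM test compound.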

For data set [3], the target named is T2, Aurora kinase B (Homo sapiens, UniProt Q96GD4). Briefly: Inhibition of AURKB in human HEK293T cells assessed as reduction in cell viability at 270 nM measured after 48 hrs in presence of 10 uM TAK-733. Type of data set: cell-based. Conditions: hek-293t, 0.27 µM. The procedure, abridged:
(§2)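 HEK293T cells treated 48 h with the compound alone or combined with a second kinase inhibitor at the stated level, then fixed, stained and counted. Cell number expressed as a percentage of untreated wells; n = 4-16.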

The target in data set [4] is T3, AURKB (Aurora kinase B) (Homo sapiens, UniProt Q96GD4). Briefly: Inhibition of AURKB in human HEK293T cells assessed as reduction in cell viability at 30 nM measured after 48 hrs in presence of 3 uM MK-5108 relative to control. Type of data set: cell-based, HEK-293T. An outline of the steps:
as §2

Data set [5] in a line: Selectivity index, ratio of CC50 for mouse R7T1 cells assessed as reduction in cell viability measured after 48 hrs by Hoechst 33342 staining based analysis to MEC for inhibition of DYRK1A in human pancreatic islets assessed as induction of pancreatic beta-cells replication measured after 48 hrs by Hoechst 33342 staining based analysis.
For data set [6], the target named is T4, Aurora kinase A (Homo sapiens) (UniProt O14965).
T4 sequence (whole entry): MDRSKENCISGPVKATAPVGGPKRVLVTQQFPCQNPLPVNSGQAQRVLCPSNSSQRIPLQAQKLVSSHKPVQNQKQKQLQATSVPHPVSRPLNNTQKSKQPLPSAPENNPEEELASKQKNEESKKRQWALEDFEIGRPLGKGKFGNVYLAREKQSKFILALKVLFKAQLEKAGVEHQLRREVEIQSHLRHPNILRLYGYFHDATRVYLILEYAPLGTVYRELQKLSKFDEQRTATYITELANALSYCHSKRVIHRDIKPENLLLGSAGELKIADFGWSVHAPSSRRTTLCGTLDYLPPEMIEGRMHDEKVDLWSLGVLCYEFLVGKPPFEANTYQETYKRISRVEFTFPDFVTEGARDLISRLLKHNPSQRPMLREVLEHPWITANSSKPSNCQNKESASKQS
Briefly: Inhibition of wild-type human partial length AURKA (E122 to K401 residues) expressed in mammalian expression system assessed as residual activity at 500 nM by Kinomescan method relative to control. The procedure, abridged: as §1

Data set [7] concerns the target T1, Dual specificity tyrosine-phosphorylation-regulated kinase 1A. Briefly: Inhibition of DYRK1A in human pancreatic islets assessed as induction of pancreatic beta-cells replication measured after 48 hrs by Hoechst 33342 staining based analysis. The procedure, abridged: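 Human islets (85-95% purity) rested 12 h in low-glucose DMEM with 10% FBS and 20 nM exendin-4. Dispersed to single cells and plated on 804G-conditioned-matrix 384-well plates for 48 h. Treated 48 h, then fixed with 4% PFA. Stained with anti-insulin, anti-Ki-67 and 4 μM Hoechst 33342; Ki67+Insulin+/Insulin+ scored by high-content imaging against per-plate cutoffs.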

For data set [8], the species on record is Homo sapiens. Briefly: Selectivity index, ratio of CC50 for human HEK293T cells transfected with DYRK1A co-tranfected with Renilla plasmid, pGL3-NFAT and NFATc1 assessed as reduction in luciferase activity by measuring cell number to EC50 for human DYRK1A transfected in HEK293T cells co-transfected with Renilla plasmid, pGL3-NFAT and NFATc1 assessed as derepression of NFAT-dependent luciferase activity measured after 48 hrs by luciferase assay. Type of data set: cell-based. An outline of the steps:
(§3)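 HEK293T cells transfected with PEI using DYRK1A, Renilla plasmid, IL-2-based pGL3-NFAT firefly reporter and NFATc1. Next day the same transfected population was split into 96-well plates; 6 h later cells were treated for 48 h (11-point dose curve, n = 4), then lysed. EC50 from firefly/Renilla ratio, 4-parameter agonist fit. CC50 from loss of constitutive Renilla signal, 4-parameter inhibitor fit.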

Data set [9] concerns the target Dual specificity mitogen-activated protein kinase kinase 1 (Homo sapiens) (UniProt Q02750). Briefly: Inhibition of wild-type human full length MEK1 (M1 to V393 residues) expressed in mammalian expression system assessed as residual activity at 500 nM by Kinomescan method relative to control. The procedure, abridged:
as §1

The target in data set [10] is T5, Tyrosine-protein kinase ABL1 (Homo sapiens, UniProt P00519). Briefly: Inhibition of ABL1 in human HEK293T cells assessed as cell death at 30 to 270 nM measured after 48 hrs in presence of 1 uM dasatinib. Conditions: hek-293t, 0.27 µM. Type of data set: cell-based. The procedure, abridged: as §2
T5 sequence (P00519 whole entry): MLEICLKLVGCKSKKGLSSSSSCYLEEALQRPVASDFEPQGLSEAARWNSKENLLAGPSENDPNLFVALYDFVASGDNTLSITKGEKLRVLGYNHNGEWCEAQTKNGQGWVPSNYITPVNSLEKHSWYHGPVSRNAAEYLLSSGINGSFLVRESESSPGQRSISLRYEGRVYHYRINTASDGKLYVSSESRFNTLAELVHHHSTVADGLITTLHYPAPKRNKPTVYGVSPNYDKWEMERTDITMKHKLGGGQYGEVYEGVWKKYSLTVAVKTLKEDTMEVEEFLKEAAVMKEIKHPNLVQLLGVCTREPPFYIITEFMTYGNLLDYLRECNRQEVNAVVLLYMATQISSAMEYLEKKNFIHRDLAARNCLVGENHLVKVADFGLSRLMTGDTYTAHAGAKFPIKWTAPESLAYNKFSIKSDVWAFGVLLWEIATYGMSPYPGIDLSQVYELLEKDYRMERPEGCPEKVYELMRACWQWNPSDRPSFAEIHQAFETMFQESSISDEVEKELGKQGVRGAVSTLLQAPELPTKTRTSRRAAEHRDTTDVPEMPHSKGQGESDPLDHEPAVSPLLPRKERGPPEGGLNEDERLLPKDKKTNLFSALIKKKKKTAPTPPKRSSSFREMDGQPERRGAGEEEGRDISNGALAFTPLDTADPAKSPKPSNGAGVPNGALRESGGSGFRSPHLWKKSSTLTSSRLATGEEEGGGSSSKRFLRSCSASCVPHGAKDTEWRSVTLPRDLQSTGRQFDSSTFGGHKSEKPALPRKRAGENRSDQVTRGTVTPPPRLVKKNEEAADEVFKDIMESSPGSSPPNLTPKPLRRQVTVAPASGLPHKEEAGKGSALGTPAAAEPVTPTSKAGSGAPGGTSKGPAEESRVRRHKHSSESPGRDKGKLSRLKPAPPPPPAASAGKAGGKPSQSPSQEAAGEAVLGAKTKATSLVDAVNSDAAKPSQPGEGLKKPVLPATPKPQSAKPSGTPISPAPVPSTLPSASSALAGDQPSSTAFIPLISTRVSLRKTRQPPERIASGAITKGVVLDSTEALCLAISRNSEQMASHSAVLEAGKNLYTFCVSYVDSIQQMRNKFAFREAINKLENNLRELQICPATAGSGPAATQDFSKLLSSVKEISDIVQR
Data set [11] concerns the target T3, AURKB (Aurora kinase B). Briefly: Inhibition of AURKB in human HEK293T cells assessed as reduction in cell viability at 90 to 270 nM measured after 48 hrs in presence of 40 nM MLN-8054 relative to control. Type of data set: cell-based, HEK-293T. An outline of the steps: as §2
Data set [12] has as its target T1, Dual specificity tyrosine-phosphorylation-regulated kinase 1A. Briefly: Inhibition of human DYRK1A transfected in HEK293T cells co-transfected with Renilla plasmid, pGL3-NFAT and NFATc1 assessed as derepression of NFAT-dependent luciferase activity measured after 48 hrs by luciferase assay. Type of data set: cell-based, HEK-293T. The procedure, abridged:
as §3

Data set [13] addresses T5, Tyrosine-protein kinase ABL1. Briefly: Inhibition of wild-type human phosphorylated ABL1 (S229 to K512 residues) expressed in mammalian expression system assessed as residual activity at 500 nM by Kinomescan method relative to control. An outline of the steps: as §1
In data set [14] the target is Maternal embryonic leucine zipper kinase (Homo sapiens, UniProt Q14680). Briefly: Inhibition of wild-type human full length MELK (M1 to V651 residues) expressed in bacterial expression system assessed as residual activity at 500 nM by Kinomescan method relative to control. The procedure, abridged: as §1
Sequence of Maternal embryonic leucine zipper kinase (Q14680 whole entry, looked up, the tested form may be a part): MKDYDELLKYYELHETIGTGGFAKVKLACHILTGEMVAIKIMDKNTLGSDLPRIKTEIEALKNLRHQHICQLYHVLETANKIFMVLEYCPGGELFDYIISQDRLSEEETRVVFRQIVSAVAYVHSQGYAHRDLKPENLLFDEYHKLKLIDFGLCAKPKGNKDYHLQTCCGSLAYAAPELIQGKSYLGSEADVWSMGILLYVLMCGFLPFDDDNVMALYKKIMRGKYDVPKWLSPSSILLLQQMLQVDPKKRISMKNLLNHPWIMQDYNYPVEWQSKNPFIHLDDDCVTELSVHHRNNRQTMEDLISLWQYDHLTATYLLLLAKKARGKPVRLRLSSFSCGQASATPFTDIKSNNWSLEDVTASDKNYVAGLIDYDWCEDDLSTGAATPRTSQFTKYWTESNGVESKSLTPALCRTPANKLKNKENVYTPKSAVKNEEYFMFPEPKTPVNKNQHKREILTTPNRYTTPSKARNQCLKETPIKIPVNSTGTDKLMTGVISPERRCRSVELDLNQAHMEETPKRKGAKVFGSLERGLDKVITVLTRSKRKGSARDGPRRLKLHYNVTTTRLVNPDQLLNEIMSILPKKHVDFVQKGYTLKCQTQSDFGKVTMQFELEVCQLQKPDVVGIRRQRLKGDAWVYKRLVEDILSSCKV
Data set [15] concerns the target T5, Tyrosine-protein kinase ABL1. Briefly: Inhibition of ABL1 in human HEK293T cells assessed as cell death at 30 to 270 nM measured after 48 hrs in presence of 1 uM imatinib. Type of data set: cell-based. Conditions: hek-293t, 0.27 µM, in the assay text read “3 uM imatinib” for “1 uM imatinib”. An outline of the steps:
as §2

The target of data set [16] is T2, Aurora kinase B. Briefly: Inhibition of wild-type human partial length AURKB (D25 to A303 residues) expressed in mammalian expression system assessed as residual activity at 500 nM by Kinomescan method relative to control. An outline of the steps:
as §1

Data set [17] addresses T5, Tyrosine-protein kinase ABL1. Briefly: Inhibition of wild-type human non-phosphorylated ABL1 (S229 to K512 residues) expressed in mammalian expression system assessed as residual activity at 500 nM by Kinomescan method relative to control. An outline of the steps: as §1
Data set [18] deals with Dual specificity mitogen-activated protein kinase kinase 2 (Homo sapiens) (UniProt P36507). Briefly: Inhibition of wild-type human full length MEK2 (M1 to V400 residues) expressed in mammalian expression system assessed as residual activity at 500 nM by Kinomescan method relative to control. An outline of the steps: as §1
Sequence of Dual specificity mitogen-activated protein kinase kinase 2 (Homo sapiens) (P36507 whole entry, the tested form may be a part): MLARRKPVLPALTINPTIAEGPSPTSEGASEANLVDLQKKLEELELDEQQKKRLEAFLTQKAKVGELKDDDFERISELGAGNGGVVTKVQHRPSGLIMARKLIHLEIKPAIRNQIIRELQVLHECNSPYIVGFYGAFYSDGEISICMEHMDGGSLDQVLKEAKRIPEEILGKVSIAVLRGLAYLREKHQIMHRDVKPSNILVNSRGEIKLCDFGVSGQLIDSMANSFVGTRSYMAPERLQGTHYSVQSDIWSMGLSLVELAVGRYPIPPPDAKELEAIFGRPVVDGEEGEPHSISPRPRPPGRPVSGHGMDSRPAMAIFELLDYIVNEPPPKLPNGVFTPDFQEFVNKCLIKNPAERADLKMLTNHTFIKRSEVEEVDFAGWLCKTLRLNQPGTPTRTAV

T3 sequence (Q96GD4 whole entry): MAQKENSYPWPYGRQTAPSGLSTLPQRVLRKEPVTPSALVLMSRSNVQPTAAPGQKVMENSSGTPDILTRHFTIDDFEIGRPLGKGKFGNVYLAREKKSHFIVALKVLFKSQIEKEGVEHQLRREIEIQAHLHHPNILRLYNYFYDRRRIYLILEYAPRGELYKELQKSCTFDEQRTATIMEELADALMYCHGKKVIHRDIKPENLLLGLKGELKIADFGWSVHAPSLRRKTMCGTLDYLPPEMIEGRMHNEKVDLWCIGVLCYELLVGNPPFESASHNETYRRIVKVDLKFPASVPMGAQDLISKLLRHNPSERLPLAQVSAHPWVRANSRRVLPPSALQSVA
T2 sequence (Q96GD4 whole entry): as above
Sequence of Dual specificity mitogen-activated protein kinase kinase 1 (Homo sapiens) (Q02750 whole entry, the tested form may be a part): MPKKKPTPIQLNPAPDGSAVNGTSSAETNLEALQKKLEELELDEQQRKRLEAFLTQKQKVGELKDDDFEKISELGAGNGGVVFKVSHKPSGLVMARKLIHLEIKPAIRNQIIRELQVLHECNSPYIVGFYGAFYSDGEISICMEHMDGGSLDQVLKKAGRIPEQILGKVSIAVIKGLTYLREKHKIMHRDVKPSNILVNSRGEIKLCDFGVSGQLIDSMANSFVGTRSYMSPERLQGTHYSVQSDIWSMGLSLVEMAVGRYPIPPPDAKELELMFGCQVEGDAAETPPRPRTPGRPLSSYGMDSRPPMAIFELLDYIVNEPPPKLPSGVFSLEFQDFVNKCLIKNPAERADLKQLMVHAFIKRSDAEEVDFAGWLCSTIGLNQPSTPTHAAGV

As usually defined, the Papp is the rate of passage across a membrane or cell layer, normalised by area and donor concentration. One may read the inhibition as the drop in the measured response relative to a control, in per cent. One may read the EC50 as the midpoint of the concentration-response curve. On to `CCOC(=O)c1cnc2ccc(-c3ccncc3)nc2c1N[C@H]1CC[C@H](CN(C)C)CC1`, for which the Papp at 2 h in data set [1] is 4.03 ×10⁻⁶ cm/s. For the same compound, the Activity in data set [2] amounted to 0%; in data set [6], 97%; in [9], 69%; in data set [13], 43%; in data set [14], 4.7%; in [16], 67%. Moreover, the figures for the Activity in data set [17] and in data set [18] were 43% and 55%, respectively. The “inhibition (INH)” value in [3], in data set [10] and in [15] was “Not Active” in each case. Moreover, the inhibition at 48 h, 0.03 µM in [4] was 31%. Also, the “Selectivity Index” value in data set [5] worked out at 143. Further, in data set [7], the MEC amounted to 27 nM. Besides, the Ratio CC50/EC50 in [8] was 36. Also, in data set [11], the inhibition at 48 h, up to 0.27 µM amounted to 50%. The EC50 in [12] is 223 nM.
